High-throughput results as filed in PubChem.
M5 PAM – CHRM5 positive allosteric modulation; P08912; CHO-K1 hM5, Fluo-8 calcium, ACh EC20 PAM; 0% = ACh EC20, 100% = ACh EC100; activation, % at 3 µM; actives 0.3% (n = 360,000); AID 624038;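 active = activation above the run cutoff, the mean activation of all test compounds plus 3 SD, cut at about 18% in these data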
Target sequence (P08912 whole entry, looked up): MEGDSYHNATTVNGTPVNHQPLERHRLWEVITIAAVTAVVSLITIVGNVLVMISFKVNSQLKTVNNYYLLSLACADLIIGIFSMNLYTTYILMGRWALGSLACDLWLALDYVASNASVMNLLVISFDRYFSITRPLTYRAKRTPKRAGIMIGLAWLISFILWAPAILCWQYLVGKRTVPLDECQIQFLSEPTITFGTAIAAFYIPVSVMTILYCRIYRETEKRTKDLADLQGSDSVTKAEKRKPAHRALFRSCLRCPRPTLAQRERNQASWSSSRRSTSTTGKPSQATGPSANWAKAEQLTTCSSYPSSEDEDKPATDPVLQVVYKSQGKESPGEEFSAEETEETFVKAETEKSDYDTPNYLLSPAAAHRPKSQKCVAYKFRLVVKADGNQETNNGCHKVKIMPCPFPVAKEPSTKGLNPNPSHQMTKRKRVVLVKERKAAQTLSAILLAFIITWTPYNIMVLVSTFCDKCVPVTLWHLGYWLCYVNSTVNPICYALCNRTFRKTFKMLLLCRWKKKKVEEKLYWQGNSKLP
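system = human M5 receptor in CHO-K1 cells | reagent = EC20 acetylcholine as agonist stimulus | compound dosing = single-point, 3 µM nominal | incubation = Fluo-8 loading 80 min at 37 °C plus 30 min room temperature | detection = Fluo-8 calcium dye fluorescence, kinetic read | benchmarks = low control EC20 acetylcholine (0%), high control EC100 acetylcholine (100%)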
M4 antag – blocks acetylcholine activation of human M4 receptor. P08173. CHO-hM4 cells, ACh EC80, Fluo-8 calcium fluorescence. inhibition, % at 3 µM. actives 0.73% (n = 360,000);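 active = inhibition above its plate's cutoff, the mean inhibition of sample wells plus 3 SD, cut at about 27% in these data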
M4 ag – CHRM4 agonism in calcium assay; activation, % at 3 µM; CHO-K1 hM4/Gqi5, Fluo-8 calcium fluorescence; vehicle 0%, full acetylcholine response 100%; actives 0.14% (n = 360,000); P08173; AID 624127;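 active = activation above the run mean over all test wells plus 3 SD, cut at about 32% in these data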;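 also: peak over basal fluorescence ratio per well then scaled between controls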
CHRM5 antagonist – CHRM5 antagonism in calcium assay | P08912 | inhibition, % at 3 µM | actives 0.59% (n = 360,000) | AID 624040 | CHO-hM5 cells, Fluo-8 calcium fluorescence, ACh EC80;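 active = inhibition above a per-plate cutoff, the mean of that plate's test compounds plus 3 SD, cut at about 27% in these data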
CHRM4 PAM – CHRM4 positive allosteric modulation | actives 0.4% (n = 360,000) | AID 624126 | P08173 | CHO-K1 hM4/Gqi5, Fluo-8 calcium fluorescence, ACh EC20; 0% = ACh EC20, 100% = maximal ACh | activation, % at 3 µM;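 active = activation above its plate's cutoff, the mean activation of sample wells plus 3 SD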
CHRM5 agonist – CHRM5 agonism in calcium assay; CHO-K1 hM5 cells, Fluo-8 calcium fluorescence; 0% DMSO wells, 100% maximal acetylcholine response; activation, % at 3 µM; actives 0.19% (n = 360,000); P08912;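 active = activation above the run's mean over test compounds plus 3 SD, cut at about 23% in these data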;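 also: signal is peak over basal fluorescence ratio across the kinetic read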
Large screens that a line does not name were inactive. This is a sample that favours compounds with a hit; in the whole collection about 1.9% have one here.

COc1ccc(C(=O)Nc2cc(OC)c(Cl)cc2OC)cc1	none
COc1ccc(OCc2cc(C(=O)NC(C)Cc3cnccn3)no2)c(Cl)c1 (stereo unspecified)	none
CCNc1nc(CN2CCCCC2)nc2scc(-c3ccccc3)c12	M4 antag 26.7
C/C(N)=C(/C#N)C(=O)COC(=O)c1ccc(C)c(S(=O)(=O)N2CCCCC2)c1	M5 PAM 33
O=C(c1cc(S(=O)(=O)N2CCOCC2)ccc1F)N(CCc1ccccc1)Cc1ccccc1	none
CC(=O)Nc1ccc(Sc2ncccc2C(=O)Nc2ccc(OC(F)(F)F)cc2)cn1	M4 antag 73, M4 ag 142, CHRM5 antagonist 57, CHRM5 agonist 76
C/C(=N/NC(=O)C1CC1(c1ccccc1)c1ccccc1)c1ccco1 (stereo unspecified)	none
COc1ccc(Nc2c(CC(C)C)nc3nc(C)cc(C)n23)cc1	none
COc1cc(/C=N/N2CCCCC2)cc(OC)c1O	none
COc1ccc(NC(=O)COC(=O)CC2CCCC2)cc1Cl	none
CNC(=S)Nn1cnc2ccccc21	M5 PAM 22
O=S(=O)(/N=C(/Nc1cccc2ccccc12)c1ccc(F)cc1)c1ccccc1	none
CCC(C(=O)Nc1cc(Cl)ccc1OC)c1ccccc1 (stereo unspecified)	M5 PAM 19
CCOc1ccc(C(=O)NCc2ccccn2)cc1	CHRM4 PAM 31.2
CC1(C(=O)NS(=O)(=O)C2CC2)CCN(C(=O)c2cccc(Cl)c2)C1 (stereo unspecified)	none
CCOc1ccc(/C=N\NC(=O)CC(=O)NCCc2ccccc2)cc1	none
CC(NC(=O)c1ccc(Cl)cc1Cl)C(c1ccccc1)N1CCOCC1 (stereo unspecified)	none
CC1(C(=O)Nc2ccc(F)cc2F)CCN1C(=O)CCC1CCCC1 (stereo unspecified)	none
Cc1onc(-c2c(F)cccc2Cl)c1C(=O)Nc1cc(S(=O)(=O)N2CCCCC2)ccc1O	M4 antag 27
CCN(CC)c1ccc(/C=C(/C#N)c2nc3ccc(C)cc3[nH]2)c(OC(C)C)c1	M4 antag 56.0, M4 ag 46.4, CHRM5 antagonist 69.0, CHRM5 agonist 58.5
CCCCNC(=O)C1CC(=O)N(CCc2ccc(C)cc2)C1 (stereo unspecified)	none
CCCNC(=O)C1CCN(S(=O)(=O)c2c(C)noc2/C=C\c2ccc(OC)cc2)CC1	none
Nc1c(C(=O)O)sc2nc(-c3ccccc3)cc(-c3ccc(F)cc3)c12	M5 PAM 21
CC(C)COc1ccc(C(=O)Nc2sc3c(c2C(=O)O)CC(C)(C)OC3)cc1	CHRM5 antagonist 34
COc1cc(NC(=O)c2cc3nc(C)cc(C)n3n2)c(OC)cc1Cl	CHRM4 PAM 28.1
S=C(NCc1ccc(Cl)cc1)NC1CCN(Cc2ccccc2)CC1	M4 antag 27.4, M4 ag 45.1
CCOc1ccc(NC(=O)CN(C)C(=O)c2ccc(OCC(=O)N3CCOCC3)c(OC)c2)cc1OCC	none
CCOC(=O)C1(C)CCCCN1C(=O)c1cccnc1 (stereo unspecified)	CHRM4 PAM 19.3
CCc1ccc(-n2c(=O)c3c(C)c(C)sc3n(CC(=O)NCC3CCCO3)c2=O)cc1 (stereo unspecified)	none
CC(C)(C)OC(=O)N[C@@H](Cc1ccccc1)c1nnc(SCC(N)=O)o1	none
CC(=O)c1cccc(NC(=O)c2ccc(Br)o2)c1	M4 antag 29
COc1cccc(CNC(=O)[C@@H]2CCCN2C(=O)[C@@H]2CCCN2C(=O)c2cccc3ccccc23)c1	none
CC(=O)Nc1ccc(/C(C)=N/Nc2nc(Nc3cccc4ccccc34)nc(N3CCOCC3)n2)cc1	CHRM5 agonist 32
Cc1ccc(C(=O)OCC(=O)Nc2ccc3c(c2)OCO3)o1	M5 PAM 20
Cc1cc(NC(=O)c2cccc([N+](=O)[O-])c2)no1	none
COc1ccc(Cc2nnc(NC(=O)C3CC(=O)N(c4ccccc4C)C3)s2)cc1OC (stereo unspecified)	none
CCOC(=O)c1ccccc1NC(=O)COC(=O)CSc1ccccc1	CHRM4 PAM 21
Cc1ccc(S(=O)(=O)N2CCN(C(=O)c3sccc3-c3ccccc3)CC2)cc1	CHRM5 antagonist 29.6
COc1ccc(NS(=O)(=O)c2ccc(C(=O)N(C)Cc3cccs3)cc2)cc1	CHRM5 agonist 26
O=C1C(F)=CC(COC(c2ccccc2)(c2ccccc2)c2ccccc2)OC1n1cc(F)c(=O)[nH]c1=O (stereo unspecified)	M4 antag 34
Cc1sc2ncnc(NS(=O)(=O)c3ccc(Cl)cc3)c2c1C	none
CN(Cc1ccc(F)cc1)S(=O)(=O)c1ccc2[nH]c(=O)[nH]c2c1	none
CN(c1ccccc1)S(=O)(=O)c1cccc(NC(=O)c2cccc(C#N)c2)c1	CHRM5 antagonist 33
CC(C)Cn1c(N)c(C(=O)COC(=O)CC23CC4CC(CC(C4)C2)C3)c(=O)n(C)c1=O	M4 antag 37
NCCCC[C@H]1CN=C(N)N1CCC12CC3CC(CC(C3)C1)C2	M4 antag 54
Nc1ccc(-c2c3ccc(=O)cc-3oc3cc(O)ccc23)c(C(=O)O)c1	M4 ag 426, CHRM5 antagonist 42, CHRM5 agonist 270
CC(=O)Nc1cccc(-c2ccnc3c2CC(C)(C(=O)Nc2cccc(C(C)=O)c2)O3)c1 (stereo unspecified)	none
O=C(CN1CCCCC1)N1c2ccccc2Oc2ccccc21	M4 antag 37
c1ccc2c(c1)COc1c3cc4c(cc3nn1-2)OCO4	CHRM4 PAM 20
Cc1ccc(NC(=O)Nc2ccccc2)cc1[N+](=O)[O-]	none
O=C(Nc1cccnc1)c1ccc(-c2ccccc2)cc1	none
CC(C)(C)c1ccc(S(=O)(=O)N2C=CC(C(F)(F)F)=NCC2)cc1	none
Cc1cccc(N2CCN(C(=O)Cn3sc4nc(C)cc(C)c4c3=O)CC2C)c1 (stereo unspecified)	M4 antag 54
COc1ccc(Nc2nc(OC)nc(OC)n2)cc1	none
CCOC(=O)Cn1c(=O)oc2cc(S(=O)(=O)Nc3ccc(F)cc3)ccc21	CHRM5 agonist 28
OC1(CC#CCN2CCCCC2)c2ccccc2-c2ccccc21	none
O=C(Nc1ccncc1)c1ccc(-c2ccccc2)cc1	CHRM5 antagonist 33
CN(Cc1ccccc1)C(=O)COC(=O)C1CCN(S(=O)(=O)c2ccc(Cl)c(C(F)(F)F)c2)CC1	none
Cc1[nH]nc(-c2ccc(OCc3cnn(-c4ccccc4)c3)cc2O)c1Oc1ccccc1F	CHRM4 PAM 24
S=C(Nc1ccccc1Cl)NC1CCN(Cc2ccccc2)CC1	none
O=C(C1=C[C@@H](c2coc3ccccc3c2=O)C[C@@H](OCCCCO)O1)N1CCN(Cc2ccccc2)CC1	none
COc1ccccc1Cc1noc(COc2cccc(C)c2C)n1	CHRM4 PAM 34
